Laboratory results as given in ChEMBL document CHEMBL1949601, “γ-Carbolines: a novel class of cannabinoid agonists with high aqueous solubility and restricted CNS penetration” (Bioorg Med Chem Lett, 2012).
In brackets after ≈: the same amount, converted by molar mass.

Legend:
[1] = target: 5-hydroxytryptamine receptor 2A (Homo sapiens) (UniProt P28223); assay: Activity at 5-HT2a receptor at 10 uM
[2] = target: Pyroglutamylated RF-amide peptide receptor (Rattus norvegicus) (UniProt P83858); assay: Activity at rat GPR103 receptor at 10 uM
[3] = target: Endothelin-1 receptor (Homo sapiens) (UniProt P25101); assay: Activity at human ETA receptor at 10 uM
[4] = Aqueous solubility of the compound at pH 7.4; type: physicochemical
[5] = system: Rattus norvegicus; assay: Antihyperalgesic activity in sc dosed Sprague-Dawley rat carrageenan pain model; type: functional, organism-based
How it was run: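 Rats dosed subcutaneously at 0.35, 0.70 and 1.4 mg/kg in carrageenan inflammatory pain model; reversal of heat hyperalgesia measured. n = 7 per group; mean ± SEM; one-way ANOVA with Holm-Sidak test versus vehicle group.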

[6] = system: Brain; assay: Drug uptake in brain of Sprague-Dawley rat at 0.35 to 1.4 mg/kg, sc; type: ADME, organism-based; set-up: dose 0.35-1.4 mg/kg, route subcutaneous; conditions: in vivo, read-out: Drug uptake
How it was run: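 Rats dosed sc at 0.35, 0.70 and 1.4 mg/kg in carrageenan model; brain homogenised, protein precipitated with ACN, centrifuged 9000g 30 min at 4 °C, measured by reversed-phase LC–MS/MS against serial-dilution calibration curve; brain corrected for 2% blood contamination.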

[7] = target: Protein kinase C alpha type (Homo sapiens) (UniProt P17252); assay: Activity at human PKCalpha at 10 uM
[8] = target: Cannabinoid receptor 1 (Homo sapiens, UniProt P21554); assay: Displacement of [3H]-CP55,940 from human CB1 receptor expressed in HEK293 cells; type: cell-based
[9] = target: Muscarinic acetylcholine receptor M2 (Homo sapiens) (UniProt P08172); assay: Activity at human M2 receptor at 10 uM
[10] = target: C-C chemokine receptor type 1 (Homo sapiens) (UniProt P32246); assay: Activity at human CCR1 at 10 uM
[11] = target: Neuromedin-K receptor (Homo sapiens) (UniProt P29371); assay: Activity at human NK3 receptor at 10 uM
[12] = system: Rattus norvegicus; assay: Volume of distribution at steady state in po dosed Sprague-Dawley rat; type: ADME, organism-based; conditions: in vivo
[13] = target: Prokineticin receptor 1 (Mus musculus) (UniProt Q9JKL1); assay: Activity at mouse GPR73 receptor at 10 uM
[14] = Oral bioavailability in Sprague-Dawley rat; type: ADME, organism-based; conditions: in vivo
[15] = target: Prostaglandin G/H synthase 1 (Homo sapiens) (UniProt P23219); assay: Activity at human COX1 receptor at 10 uM
[16] = target: Melanocortin receptor 4 (Homo sapiens) (UniProt P32245); assay: Activity at human MC4 receptor at 10 uM
[17] = Activity at Nav site2 receptor at 10 uM
[18] = target: Mitogen-activated protein kinase 1 (Mus musculus) (UniProt P63085); assay: Activity at mouse ERK2 receptor at 10 uM
[19] = target: Angiotensin-converting enzyme (Homo sapiens) (UniProt P12821); assay: Activity of human ACE at 10 uM
[20] = target: Kappa-type opioid receptor (Homo sapiens, UniProt P41145); assay: Inhibition of human KOR
[21] = target: Beta-1 adrenergic receptor (Homo sapiens) (UniProt P08588); assay: Activity at human beta1 adrenergic receptor at 10 uM
[22] = Ratio of drug uptake in brain to plasma of mouse; type: ADME, cell-free; conditions: read-out: BPR
How it was run: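 Compound given sc or po; blood and brain sampled 30 or 60 min post-dose; total plasma and brain concentrations by protein precipitation (brain homogenised) and LC–MS/MS; brain values corrected for 2% blood contamination; brain/plasma ratio calculated.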

[23] = target: fMet-Leu-Phe receptor (Homo sapiens) (UniProt P21462); assay: Activity at human FPR1 receptor at 10 uM
[24] = target: Type-1 angiotensin II receptor (Homo sapiens) (UniProt P30556); assay: Activity at human AT1 receptor at 10 uM
[25] = target: Bombesin receptor subtype-3 (Homo sapiens) (UniProt P32247); assay: Activity at human BRS3 at 10 uM
[26] = Metabolic stability in human liver microsomes; type: ADME, Microsome; conditions: read-out: Stability
[27] = target: Cytochrome P450 3A4 (Homo sapiens, UniProt P08684); assay: Inhibition of CYP3A4; type: ADME
[28] = target: Prokineticin-2 (Rattus norvegicus) (UniProt Q8R413); assay: Activity at rat PK2 receptor at 10 uM
[29] = target: Somatostatin receptor type 4 (Homo sapiens) (UniProt P31391); assay: Activity at human SST4 receptor at 10 uM
[30] = Activity at nAChR receptor at 10 uM
[31] = target: Cannabinoid receptor 1 (Rattus norvegicus) (UniProt P20272); assay: Agonist activity at CB1 receptor in rat brain tissue relative to control; type: functional, tissue-based
[32] = Ratio of drug uptake in brain to plasma of Sprague-Dawley rat at 1 mg/kg, sc; type: ADME, organism-based; set-up: dose 1 mg/kg, route subcutaneous; conditions: read-out: BPR
[33] = Metabolic stability in rat liver microsomes; type: ADME, Microsome; conditions: read-out: Stability
[34] = target: Growth hormone secretagogue receptor type 1 (Homo sapiens) (UniProt Q92847); assay: Activity at human GHS receptor at 10 uM
[35] = target: Glucagon-like peptide 2 receptor (Homo sapiens) (UniProt O95838); assay: Activity at human GLP2 receptor at 10 uM
[36] = target: Motilin receptor (Homo sapiens) (UniProt O43193); assay: Activity at human Mtl receptor at 10 uM
[37] = Apparent permeability across human Caco2 cells; type: ADME, cell-based; conditions: Caco-2
[38] = target: C-X-C chemokine receptor type 6 (Homo sapiens) (UniProt O00574); assay: Activity at human CXCR6 receptor at 10 uM
[39] = system: Rattus norvegicus; assay: Toxicity in Sprague-Dawley rat carrageenan pain model assessed as hypoactivity at 0.35 to 1.4 mg/kg, sc; type: organism-based; set-up: dose 0.35-1.4 mg/kg, route subcutaneous; conditions: in vivo
How it was run: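 Carrageenan-model rats given 0.35–1.4 mg/kg sc; hypoactivity scored 0 absent, 1 mild, 2 moderate, 3 severe; ptosis and exophthalmos also checked. n = 7; mean ± SEM; one-way ANOVA, Holm-Sidak versus vehicle.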

[40] = target: Cytochrome P450 2C19 (Homo sapiens, UniProt P33261); assay: Inhibition of CYP2C19; type: ADME
[41] = system: Rattus norvegicus; assay: Toxicity in Sprague-Dawley rat carrageenan pain model assessed as hypoactivity at […], sc; type: organism-based; conditions: in vivo
[42] = target: Corticotropin-releasing factor receptor 1 (Homo sapiens) (UniProt P34998); assay: Activity at human CRF1 receptor at 10 uM
[43] = target: MAO-A (Homo sapiens, UniProt P21397); assay: Activity at human MAO-A receptor at 10 uM; conditions: read-out: Activity
[44] = target: Urotensin-2 receptor (Mus musculus) (UniProt Q8VIH9); assay: Activity at mouse UT2 receptor at 10 uM
[45] = target: 5-hydroxytryptamine receptor 6 (Homo sapiens) (UniProt P50406); assay: Activity at human 5HT6 receptor at 10 uM
[46] = target: CX3C chemokine receptor 1 (Homo sapiens) (UniProt P49238); assay: Activity at human CX3CR1 receptor at 10 uM
[47] = target: C-C chemokine receptor type 5 (Homo sapiens) (UniProt P51681); assay: Activity at human CCR5 at 10 uM

Chain of Cannabinoid receptor 1 (Rattus norvegicus) (P20272 whole entry): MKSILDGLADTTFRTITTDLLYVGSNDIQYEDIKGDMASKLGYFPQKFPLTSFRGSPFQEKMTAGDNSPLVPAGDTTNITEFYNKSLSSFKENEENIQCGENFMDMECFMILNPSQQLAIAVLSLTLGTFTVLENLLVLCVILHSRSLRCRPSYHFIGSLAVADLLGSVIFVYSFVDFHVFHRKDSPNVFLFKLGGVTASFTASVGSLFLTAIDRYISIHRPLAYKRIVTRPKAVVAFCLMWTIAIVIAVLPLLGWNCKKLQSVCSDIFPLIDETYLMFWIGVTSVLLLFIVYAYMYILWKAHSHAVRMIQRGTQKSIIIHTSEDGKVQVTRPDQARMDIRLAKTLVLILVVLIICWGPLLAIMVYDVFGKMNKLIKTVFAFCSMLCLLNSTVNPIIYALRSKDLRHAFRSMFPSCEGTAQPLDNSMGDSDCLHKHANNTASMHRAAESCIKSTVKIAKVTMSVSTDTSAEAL
Chain of Melanocortin receptor 4 (Homo sapiens) (P32245 whole entry): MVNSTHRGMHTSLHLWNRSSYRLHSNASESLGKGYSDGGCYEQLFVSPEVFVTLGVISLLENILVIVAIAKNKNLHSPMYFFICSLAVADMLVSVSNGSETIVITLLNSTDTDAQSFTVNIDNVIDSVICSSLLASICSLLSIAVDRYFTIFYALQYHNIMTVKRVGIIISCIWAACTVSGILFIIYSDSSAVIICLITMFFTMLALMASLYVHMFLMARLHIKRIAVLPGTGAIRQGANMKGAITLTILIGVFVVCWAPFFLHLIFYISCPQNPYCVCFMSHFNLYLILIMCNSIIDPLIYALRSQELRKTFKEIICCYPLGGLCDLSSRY
Chain of Glucagon-like peptide 2 receptor (Homo sapiens) (O95838 whole entry): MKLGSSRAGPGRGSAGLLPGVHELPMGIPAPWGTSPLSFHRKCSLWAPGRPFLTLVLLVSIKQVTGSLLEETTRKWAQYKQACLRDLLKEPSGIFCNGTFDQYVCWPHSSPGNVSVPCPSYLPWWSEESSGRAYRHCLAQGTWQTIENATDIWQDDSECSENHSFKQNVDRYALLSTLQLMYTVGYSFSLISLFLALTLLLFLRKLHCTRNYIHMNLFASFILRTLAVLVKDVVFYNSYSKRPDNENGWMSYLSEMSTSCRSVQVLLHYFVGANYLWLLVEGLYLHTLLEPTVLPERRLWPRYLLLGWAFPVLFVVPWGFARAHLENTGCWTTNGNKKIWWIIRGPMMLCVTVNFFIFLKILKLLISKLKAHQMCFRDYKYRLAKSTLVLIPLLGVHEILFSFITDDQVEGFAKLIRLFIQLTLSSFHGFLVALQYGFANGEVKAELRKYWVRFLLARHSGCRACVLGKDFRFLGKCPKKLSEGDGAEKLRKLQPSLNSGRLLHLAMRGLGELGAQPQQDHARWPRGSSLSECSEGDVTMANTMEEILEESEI
Chain of Cannabinoid receptor 1 (P21554 whole entry): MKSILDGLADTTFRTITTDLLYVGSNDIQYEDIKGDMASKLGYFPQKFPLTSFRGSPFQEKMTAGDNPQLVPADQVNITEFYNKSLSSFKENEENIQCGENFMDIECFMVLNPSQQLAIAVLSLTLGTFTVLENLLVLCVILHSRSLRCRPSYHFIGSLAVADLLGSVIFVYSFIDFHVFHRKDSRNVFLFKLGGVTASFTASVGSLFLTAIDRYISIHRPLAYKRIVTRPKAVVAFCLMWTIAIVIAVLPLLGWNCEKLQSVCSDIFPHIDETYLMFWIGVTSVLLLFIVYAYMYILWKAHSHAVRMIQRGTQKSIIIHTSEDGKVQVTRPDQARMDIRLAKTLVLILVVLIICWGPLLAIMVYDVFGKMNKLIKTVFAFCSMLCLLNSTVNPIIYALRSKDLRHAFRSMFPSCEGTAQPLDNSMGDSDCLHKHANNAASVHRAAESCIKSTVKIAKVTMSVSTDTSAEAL
Chain of Pyroglutamylated RF-amide peptide receptor (Rattus norvegicus) (P83858 whole entry): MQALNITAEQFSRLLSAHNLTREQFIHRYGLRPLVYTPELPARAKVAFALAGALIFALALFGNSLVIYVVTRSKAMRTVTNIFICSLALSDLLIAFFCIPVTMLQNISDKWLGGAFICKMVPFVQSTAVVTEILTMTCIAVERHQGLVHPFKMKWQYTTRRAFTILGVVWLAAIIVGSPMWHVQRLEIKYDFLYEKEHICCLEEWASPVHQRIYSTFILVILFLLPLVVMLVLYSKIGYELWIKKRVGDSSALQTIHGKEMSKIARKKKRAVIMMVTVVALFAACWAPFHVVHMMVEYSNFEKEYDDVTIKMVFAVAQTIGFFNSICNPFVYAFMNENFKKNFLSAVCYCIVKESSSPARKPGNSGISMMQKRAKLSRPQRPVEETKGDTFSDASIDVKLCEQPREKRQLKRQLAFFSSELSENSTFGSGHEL
Chain of Beta-1 adrenergic receptor (Homo sapiens) (P08588 whole entry, looked up): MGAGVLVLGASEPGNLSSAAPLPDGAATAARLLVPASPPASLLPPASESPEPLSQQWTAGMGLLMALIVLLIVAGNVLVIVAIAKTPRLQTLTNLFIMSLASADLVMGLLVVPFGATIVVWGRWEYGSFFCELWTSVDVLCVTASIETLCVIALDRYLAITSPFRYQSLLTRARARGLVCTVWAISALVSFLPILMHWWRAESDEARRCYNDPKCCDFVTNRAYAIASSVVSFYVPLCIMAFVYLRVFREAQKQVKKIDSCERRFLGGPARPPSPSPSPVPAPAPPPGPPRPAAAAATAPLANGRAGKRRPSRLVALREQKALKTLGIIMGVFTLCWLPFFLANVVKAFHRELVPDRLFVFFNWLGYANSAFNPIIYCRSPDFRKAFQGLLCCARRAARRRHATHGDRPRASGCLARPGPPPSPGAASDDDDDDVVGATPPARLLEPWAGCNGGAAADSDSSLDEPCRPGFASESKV
Chain of Endothelin-1 receptor (Homo sapiens) (P25101 whole entry): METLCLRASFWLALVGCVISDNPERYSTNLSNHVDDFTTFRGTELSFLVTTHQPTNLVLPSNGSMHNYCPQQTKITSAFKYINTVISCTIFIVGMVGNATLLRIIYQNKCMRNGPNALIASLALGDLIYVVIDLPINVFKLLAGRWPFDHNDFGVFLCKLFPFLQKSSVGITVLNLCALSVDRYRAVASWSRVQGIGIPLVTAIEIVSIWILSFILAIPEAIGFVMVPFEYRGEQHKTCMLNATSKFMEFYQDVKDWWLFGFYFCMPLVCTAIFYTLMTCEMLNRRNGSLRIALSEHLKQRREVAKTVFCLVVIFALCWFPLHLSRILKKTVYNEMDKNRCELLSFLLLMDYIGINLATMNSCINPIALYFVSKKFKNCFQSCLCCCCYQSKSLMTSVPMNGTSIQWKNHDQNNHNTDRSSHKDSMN
Chain of Cytochrome P450 2C19 (P33261 whole entry): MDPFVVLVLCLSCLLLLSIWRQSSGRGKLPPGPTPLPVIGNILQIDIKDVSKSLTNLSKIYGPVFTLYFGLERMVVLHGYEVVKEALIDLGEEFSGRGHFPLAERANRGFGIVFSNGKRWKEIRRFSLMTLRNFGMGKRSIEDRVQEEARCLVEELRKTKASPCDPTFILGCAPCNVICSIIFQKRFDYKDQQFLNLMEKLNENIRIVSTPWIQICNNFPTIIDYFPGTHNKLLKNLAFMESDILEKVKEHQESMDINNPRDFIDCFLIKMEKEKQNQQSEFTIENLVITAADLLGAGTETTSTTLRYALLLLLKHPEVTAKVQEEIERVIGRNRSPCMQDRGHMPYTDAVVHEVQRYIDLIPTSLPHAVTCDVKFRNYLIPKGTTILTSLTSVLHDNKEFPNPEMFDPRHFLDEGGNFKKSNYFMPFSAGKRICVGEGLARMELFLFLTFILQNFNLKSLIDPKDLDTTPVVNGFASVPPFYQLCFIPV
Chain of 5-hydroxytryptamine receptor 6 (Homo sapiens) (P50406 whole entry): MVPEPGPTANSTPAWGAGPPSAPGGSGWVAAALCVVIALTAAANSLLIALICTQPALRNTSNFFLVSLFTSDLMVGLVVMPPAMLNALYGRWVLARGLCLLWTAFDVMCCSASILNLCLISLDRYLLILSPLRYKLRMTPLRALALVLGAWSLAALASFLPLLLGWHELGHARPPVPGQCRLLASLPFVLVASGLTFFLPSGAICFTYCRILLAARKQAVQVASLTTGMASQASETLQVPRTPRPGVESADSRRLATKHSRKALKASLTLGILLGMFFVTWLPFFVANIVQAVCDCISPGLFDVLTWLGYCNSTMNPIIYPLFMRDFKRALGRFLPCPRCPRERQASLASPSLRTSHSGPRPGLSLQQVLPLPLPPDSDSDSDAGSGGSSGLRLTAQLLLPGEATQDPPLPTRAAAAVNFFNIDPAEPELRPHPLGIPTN
Chain of Cytochrome P450 3A4 (P08684 whole entry): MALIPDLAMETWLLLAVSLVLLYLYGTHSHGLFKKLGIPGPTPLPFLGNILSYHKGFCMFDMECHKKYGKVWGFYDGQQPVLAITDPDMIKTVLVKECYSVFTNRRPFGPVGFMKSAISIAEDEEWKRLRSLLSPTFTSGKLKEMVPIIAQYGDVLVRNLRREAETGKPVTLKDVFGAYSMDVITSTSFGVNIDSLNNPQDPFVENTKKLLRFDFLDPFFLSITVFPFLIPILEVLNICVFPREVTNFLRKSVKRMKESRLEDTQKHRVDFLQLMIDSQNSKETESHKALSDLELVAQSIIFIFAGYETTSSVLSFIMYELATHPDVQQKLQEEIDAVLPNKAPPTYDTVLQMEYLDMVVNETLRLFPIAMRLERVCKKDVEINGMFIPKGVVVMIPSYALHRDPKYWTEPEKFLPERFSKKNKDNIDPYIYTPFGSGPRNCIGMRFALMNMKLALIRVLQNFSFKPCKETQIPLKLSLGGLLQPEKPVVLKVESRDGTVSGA
Chain of C-X-C chemokine receptor type 6 (Homo sapiens) (O00574 whole entry, looked up): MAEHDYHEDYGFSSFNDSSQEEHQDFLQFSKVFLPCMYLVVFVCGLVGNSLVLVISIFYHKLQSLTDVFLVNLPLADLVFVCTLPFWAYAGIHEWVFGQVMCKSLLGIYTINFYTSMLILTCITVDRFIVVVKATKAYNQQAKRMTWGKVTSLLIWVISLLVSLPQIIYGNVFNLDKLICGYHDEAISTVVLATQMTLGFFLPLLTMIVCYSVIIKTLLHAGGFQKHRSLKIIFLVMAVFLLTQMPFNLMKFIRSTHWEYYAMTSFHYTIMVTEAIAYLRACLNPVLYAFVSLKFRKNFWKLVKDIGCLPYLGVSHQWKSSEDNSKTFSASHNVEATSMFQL

CCS(=O)(=O)n1c2c(c3cc(C(=O)N4CCC(C)CC4)ccc31)CN(C1CCOCC1)CC2
Activity [1]: < 50%
Activity [2]: < 50%
Activity [3]: < 50%
solubility [4]: 480 µg/mL (≈ 1010 µM)
Activity [5]: Dose-dependent effect
concentration [6]: 10 nM
Activity [7]: < 50%
Ki [8]: 0.12 µM
Activity [9]: < 50%
Activity [10]: < 50%
Activity [11]: < 50%
Vdss [12]: 1.2 L/kg
Activity [13]: < 50%
bioavailability [14]: 16%
Activity [15]: < 50%
Activity [16]: < 50%
Activity [17]: < 50%
Activity [18]: < 50%
Activity [19]: < 50%
IC50 [20]: > 10 µM
Activity [21]: < 50%
Kp [22]: 0.05
Activity [23]: < 50%
Activity [24]: < 50%
Activity [25]: < 50%
microsomal CLint [26]: 52 µL/min/mg
IC50 [27]: > 20 µM
Activity [28]: < 50%
Activity [29]: < 50%
Activity [30]: < 50%
Emax [31]: 156%
Kp [32]: 0.07
microsomal CLint [33]: 202 µL/min/mg
Activity [34]: < 50%
Activity [35]: < 50%
Activity [36]: < 50%
Papp [37]: 13 ×10⁻⁶ cm/s
Activity [38]: < 50%
Activity [39]: Non-toxic
IC50 [40]: > 20 µM
Activity [41]: Toxic
Activity [42]: < 50%
activity at 10 µM [43]: < 50%
Activity [44]: < 50%
Activity [45]: < 50%
Activity [46]: < 50%
Activity [47]: < 50%
